Compound activity from PubChem.
5HT1E antag – blocks the human 5-HT1E serotonin receptor. CHO 5-HT1E Ga15 NFAT-bla reporter, FRET, antagonist. inhibition, % at 6 µM. 65,000 compounds, 0.99% hits;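 active = inhibition above a set limit, the mean inhibition across every tested compound plus 3 SD, cut at about 29% in these data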;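 also: signal is the 460 over 535 nm emission ratio of beta-lactamase substrate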
S1P1 ag pot – S1P1 (human) agonism or agonism potentiation. P21453. S1P1 CRE-bla cells, forskolin, beta-lactamase FRET, potentiator mode; S1P1 agonist co-added at EC20, 2 nM; 100% = saturating reference agonist, 0% = basal. activation, % at 9.5 µM. 56,000 compounds, 0.57% hits;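 active = activation above a cutoff set at the mean activation of all tested compounds plus 3 SD, cut at about 54% in these data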;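 also: forskolin at 4 µM as EC80 and the EC20 agonist is SEW2871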
5HT1a antag – blocks the human serotonin 5-HT1a receptor | inhibition, % at 10 µM | CHO 5-HT1a Ga15 NFAT-bla reporter, antagonist mode | AID 612 | 62,000 compounds, 0.68% hits | P08908;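 active = inhibition above the mean of all tested compounds plus 3 SD, cut at about 43% in these data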;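 also: receptor stimulated by 5-CT agonist at 100 nM near EC80; beta-lactamase reporter measured by ratiometric fluorescence of a cleavable substrate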
5HT1E ag – agonists of human 5-HT1E serotonin receptor; P28566; CHO 5-HT1E Ga15 NFAT-bla reporter, FRET; 0% DMSO wells, 100% control agonist wells; activation, % at 6 µM; 65,000 compounds, 0.69% hits; AID 574;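 active = activation above a set limit, the screen-wide mean activation plus 3 SD, cut at about 8.5% in these data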
S1P3 ag – agonists of human S1P3 receptor; 60,000 compounds, 0.1% hits; S1P3 NFAT-BLA reporter cells, agonism, FRET ratio; relative to 1 µM S1P, basal subtracted; Q99500; AID 373; activation, % at 4.5 µM;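 active = activation above the screen-wide mean plus 3 SD, cut at about 4.5% in these data, passing the limit was not always enough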
Target sequence (Q99500 whole entry, looked up): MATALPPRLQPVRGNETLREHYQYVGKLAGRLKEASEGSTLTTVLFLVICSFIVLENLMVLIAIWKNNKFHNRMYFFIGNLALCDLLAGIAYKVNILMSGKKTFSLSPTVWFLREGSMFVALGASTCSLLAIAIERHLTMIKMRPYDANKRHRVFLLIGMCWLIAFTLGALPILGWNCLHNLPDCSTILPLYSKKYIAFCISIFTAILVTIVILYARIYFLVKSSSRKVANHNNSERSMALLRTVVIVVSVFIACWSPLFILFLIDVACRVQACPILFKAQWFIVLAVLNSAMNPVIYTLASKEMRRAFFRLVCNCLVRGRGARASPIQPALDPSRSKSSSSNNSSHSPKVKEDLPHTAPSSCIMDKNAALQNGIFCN
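material = human S1P3 NFAT-BLA reporter CHO cells | schedule = 4 h compound at 37 °C, 2 h substrate at RT | measured by = fluorescent BLA substrate, ex 405 nm, em 460/535 nm ratio | controls = 1 µM S1P reference | replication = primary once, confirmation triplicate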
5HT1a ag – 5-HT1a (human) receptor agonism. P08908. CHO 5-HT1a Ga15 NFAT-bla reporter, FRET ratio; 0% basal, 100% maximal reference agonist. activation, % at 10 µM. 65,000 compounds, 0.56% hits. AID 567;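 active = activation above the screen-wide mean activation plus 3 SD, cut at about 19% in these data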
A number is an active result; . = inactive; / = no result shown. The list is not random: actives were taken first. Their share in the collection is about 3%.

SMILES | 5HT1E antag | S1P1 ag pot | 5HT1a antag | 5HT1E ag | S1P3 ag | 5HT1a ag
CCOCCCn1c(=S)[nH]c2cc(C(=O)NCCOC)ccc2c1=O | . | / | . | 16 | / | .
CN(c1ccc(C(=O)NC2CC2)cc1)S(=O)(=O)c1ccccc1 | . | / | . | . | . | .
CCOC(=O)C1CCN(c2ncnc3c2oc2ccccc23)CC1 | . | 97 | . | . | . | .
CC(C)(C)NC(=O)C(c1ccco1)N(C(=O)Cn1nnc(-c2ccc(F)cc2)n1)c1ccccc1F (configuration not stated) | . | . | . | . | . | .
CCOC(=O)c1nc(S(C)(=O)=O)ncc1Cl | 75 | . | 86 | . | . | .
CSc1nc2ccc(Nc3nc(N4CCOCC4)nc(N4CCOCC4)n3)cc2s1 | 33 | . | . | . | . | .
O=C(Nc1ccccc1)N1CC=C(c2ccccc2)CC1 | . | / | . | . | . | .
COc1cccc(-n2c(SC3CCOC3=O)nc3ccccc3c2=O)c1 (configuration not stated) | 37 | . | . | . | . | .
C=CCn1c(SCC(=O)c2ccccc2)nnc1-c1ccc2c(c1)OCO2 | . | . | / | . | . | .
O=C1c2ccccc2C(Nc2ccc(S(=O)(=O)N3CCCCCC3)cc2)N1Cc1ccco1 (configuration not stated) | . | . | . | . | . | 44
N#Cc1c(NC(=O)CCC(=O)O)sc2c1CCCC2 | . | . | / | . | . | .
CCN(CC)c1ccc2cc(C(=O)Nc3cccnc3N3CCOCC3)c(=O)oc2c1 | . | / | . | . | / | .
O=C(c1ccco1)N1CCN(c2ncnc3c2cnn3-c2ccccc2)CC1 | . | . | . | . | . | .
O=C(CN(CCc1ccccc1)C(=O)CNS(=O)(=O)c1ccc(F)cc1)NCC1CCCO1 (configuration not stated) | . | . | . | . | . | .
COc1cccc(Cn2c(N)c(C#N)c3nc4ccccc4nc32)c1OC | 33 | . | . | . | . | .
Cc1ccc(S(=O)(=O)Cn2cnnn2)cc1 | . | . | . | . | . | .
O=C(c1ccc(Cl)cc1)c1ccc(OCC(O)CN2CCOCC2)cc1 (configuration not stated) | . | . | . | 9.1 | . | .
COc1ccc(-n2c(SCC(=O)N3CCN(c4ccccc4)CC3)nc3c(c2=O)SCC3)cc1 | . | . | . | . | . | .
COC(=O)c1ccc(CSc2nc3ccccc3c(=O)n2-c2ccc(OC)c(OC)c2)o1 | 31.0 | . | . | . | . | .
COc1ccc(OC)c(C2NC(=O)c3sc(=S)n(-c4ccccc4)c3N2)c1 (configuration not stated) | . | . | / | . | . | .
CCCOc1ccc(N2C(=O)CC(N3CCCC(C(=O)N4CCCC4)C3)C2=O)cc1 (configuration not stated) | . | . | . | . | . | .
CCOC(=O)N1CCN(CC(O)COc2c(OC)cccc2OC)CC1 (configuration not stated) | . | . | . | . | . | 168.5
OC(COc1ccccc1Cl)CN1CCN(CC(O)COc2ccccc2Cl)CC1 (configuration not stated) | . | . | 58.2 | . | . | .
COC(=O)C1=CN(C)C=C(C(=O)OC)C1c1ccccc1Cl | . | / | . | . | . | 19.3
O=C(Nc1nc2ccccc2n1Cc1ccccc1)c1ccco1 | . | . | 60 | . | . | .
SMILES | 5HT1E antag | S1P1 ag pot | 5HT1a antag | 5HT1E ag | S1P3 ag | 5HT1a ag
COc1ccc(OCc2nnc(SC3CCOC3=O)n2-c2ccccc2)cc1 (configuration not stated) | . | . | . | . | . | .
CCc1ccc(CCC(=O)Nc2sc3c(c2C#N)CCCC3)o1 | 52.7 | / | 60.7 | . | . | .
COC(=O)C1=CN(CCCN2CCCC2=O)C=C(C(=O)OC)C1c1ccccc1C(F)(F)F | . | . | . | . | . | 25.2
CCOC(=O)C1=C(N)OC2=C(C(=O)CCC2)C1c1ccccc1OCC (configuration not stated) | . | . | . | . | 19 | .
CCCCN(C)CCCNC(=O)CCn1nc(-c2ccccc2)ccc1=O | . | . | . | 22 | . | .
COc1cc(C2C3=C(Nc4ncnn42)c2ccccc2CC3)cc(OC)c1OC (configuration not stated) | 61.2 | . | . | . | . | .
CCOc1ccc(-c2cnc(SCC(N)=O)nc2N)cc1 | . | . | . | . | . | .
COc1cc(-c2nn3c(Cc4ccccc4)nnc3s2)cc(OC)c1OC | 31 | / | . | . | . | .
COC(=O)c1ccccc1NC(=O)C1CCN(C(=O)c2cc(OC)c(OC)c(OC)c2)CC1 | . | / | . | . | / | .
N#Cc1c(-c2cccs2)cc(-c2ccccn2)nc1N | 43 | . | . | . | . | .
Clc1ccc(Cn2ncc3c(NCCN4CCOCC4)ncnc32)cc1 | . | . | . | . | . | .
CN1CCCC(OC(=O)CCCC(=O)OC2CCCN(C)C2)C1 (configuration not stated) | . | . | . | . | . | .
Fc1ccc(N2CCN(C(c3cccs3)c3nnnn3CCc3ccccc3)CC2)cc1 (configuration not stated) | . | . | . | . | . | .
CCOC(=O)c1c(NC(=O)CSc2nnc(-c3ccccc3C)n2C)sc(C(C)=O)c1C | . | . | . | . | . | .
COc1ccccc1C(=O)NC(C)C(c1cccs1)N1CCOCC1 (configuration not stated) | . | . | . | . | . | .
N#Cc1c(-c2cccs2)cc(-c2cccnc2)nc1N | 44 | . | . | . | . | .
COC(=O)c1sc2ccccc2c1C(=O)OC | . | . | . | 11 | . | .
O=C(OCC1COc2ccccc2O1)c1c(F)cccc1F (configuration not stated) | . | / | . | . | / | .
O=C(Nc1ccccc1NC(=O)NC1CCCCC1)NC1CCCCC1 | 56 | / | . | . | . | .
C=C(C)COc1ccc(-c2[nH]ncc2-c2ccc(OC)c(OC)c2)c(O)c1 | 36.5 | . | . | . | . | .
CC1CN(C2CCN(S(=O)(=O)c3ccccc3)CC2)CC(C)O1 (configuration not stated) | 52 | . | / | . | . | .
CN1/C(=C\C(=O)COc2ccc3c(c2)OCO3)C(C)(C)c2ccccc21 | . | . | . | 14 | . | .
c1ccc(CCCNc2ncnc3nc[nH]c23)cc1 | . | . | . | . | . | .
COc1ccc2[nH]cc(C(=O)CN3CCN(C/C=C/c4ccccc4)CC3)c2c1 | . | . | . | . | . | .
CCc1ccc2oc(-c3cc(N)cc(C)c3O)nc2c1 | . | 64.7 | . | . | . | .
